Test results reported in ChEMBL document CHEMBL1155843, “Selective alkylation of beta(II)-tubulin and thioredoxin-1 by structurally related subsets of aryl chloroethylureas leading to either anti-microtubules or redox modulating agents” (2008).
Each block holds one compound with its values, some of them ahead of it. Activity calls are given as the source filed them. The rule behind the calls is not given here.

Assays:
M21 [1] = experiment: Antiproliferative activity against human M21 cells after 48 hrs by sulforhodamine B method; assay type: functional; details: for GI50: M21, 48 h
Summary of the method: (§1)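 Seeding per well: 5 × 10³ HT-29 cells, or 3.5 × 10³ M21 or MCF-7 cells. Drugs were dissolved fresh in DMSO and serially diluted in medium (final range 100 to 0.3), with DMSO held at 0.12%. Cells were exposed for 48 h, fixed with cold TCA (10% final, 1 h, 4 °C) and stained with 0.1% SRB for 15 min. Dye was solubilized in 10 mM Tris and read at A585. Day-0 OD was subtracted, inhibition was calculated against DMSO cells, and n ≥ 3.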

HT-29 = experiment: Antiproliferative activity against human HT29 cells after 48 hrs by sulforhodamine B method; assay type: functional; details: for GI50: HT-29, 48 h; summary of the method: as §1
MCF7 [2] = experiment: Cell cycle arrest in human MCF7 cells assessed as accumulation at G0/G1 phase at 2 times GI50 after 24 hrs by flow cytometry; assay type: functional
Summary of the method: (§2)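 Cells were trypsinized, PBS-washed, fixed in ice-cold ethanol, and stained with propidium iodide plus RNase for 30 min at room temperature. G0/G1, S and G2/M fractions were measured by flow cytometry.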

M21 [3] = experiment: Induction of beta2-tubulin alkylation in human M21 cells at 2 times GI50 by Western blot analysis; assay type: cell-based
Summary of the method: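 Floating and adherent cells were pooled and lysed in boiled Laemmli buffer; protein was measured by Lowry. 20 µg per lane ran on 10% SDS-PAGE and was blotted with anti-βII-tubulin (1:500), HRP anti-mouse (1:2500) and ECL. Alkylation was scored as a faster-migrating βII-tubulin band.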

M21 [4] = experiment: Inhibition of nuclear translocation of thioredoxin-1 from cytosol in human M21 cells at 2 times GI50 after 16 hrs by immunocytofluorescence; assay type: functional, cell-based
Summary of the method: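 Cells were fixed in 3.7% formaldehyde (20 min), permeabilized with 0.1% saponin and blocked with 3% BSA. Staining used anti-Trx-1 monoclonal (1:200, 2 h, 37 °C) and Alexa-488 anti-mouse IgG (1:1000, 1 h). Trx-1 cytosol/nucleus localization was read by confocal immunofluorescence.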

MCF7 [5] = experiment: Antiproliferative activity against human MCF7 cells after 48 hrs by sulforhodamine B method; assay type: functional; details: for GI50: MCF7, 48 h; summary of the method: as §1
MCF7 [6] = experiment: Cell cycle arrest in human MCF7 cells assessed as accumulation at G2/M phase at 2 times GI50 after 24 hrs by flow cytometry; assay type: functional; summary of the method: as §2
MCF7 [7] = experiment: Cell cycle arrest in human MCF7 cells assessed as accumulation at S phase at 2 times GI50 after 24 hrs by flow cytometry; assay type: functional; summary of the method: as §2

GI50 (HT-29): 3.2 µM
GI50 (MCF7 [5]): 12 µM
SMILES: O=C(NCCCl)Nc1ccc2c(c1)CCCCC2
GI50 (M21 [1]): 7.2 µM
Activity (MCF7 [2]): 33%
Activity (M21 [3]): inactive
Activity (M21 [4]): inactive
Activity (MCF7 [6]): 43%
Activity (MCF7 [7]): 24%

GI50 (HT-29): 7.8 µM
GI50 (MCF7 [5]): 18 µM
SMILES: CC1(c2ccc(NC(=O)NCCCl)cc2)CCCCC1
GI50 (M21 [1]): 16 µM
Activity (MCF7 [2]): 60%
Activity (M21 [3]): inactive
Activity (M21 [4]): Active
Activity (MCF7 [6]): 31%
Activity (MCF7 [7]): 9%

SMILES: O=C(NCCCl)Nc1ccc(N2CCOCC2)cc1
Activity (M21 [1]): inactive
Activity (HT-29): inactive
Activity (M21 [3]): inactive
Activity (MCF7 [5]): inactive

SMILES: O=C(NCCCl)NC1c2ccccc2-c2ccccc21
Activity (MCF7 [2]): 63%
Activity (M21 [3]): inactive
Activity (M21 [4]): inactive
Activity (MCF7 [6]): 8%
Activity (MCF7 [7]): 29%

SMILES: O=C(CCl)NC(=O)Nc1ccccc1
GI50 (M21 [1]): 6.9 µM
Activity (M21 [3]): inactive
Activity (M21 [4]): inactive

SMILES: O=C(CCl)NC(=O)Nc1cccc(C2CCCCC2)c1
GI50 (M21 [1]): 2.4 µM
Activity (M21 [3]): inactive
Activity (M21 [4]): Active

GI50 (HT-29): 19 µM
GI50 (MCF7 [5]): 33 µM
SMILES: CC1CCC(Oc2cccc(NC(=O)NCCCl)c2)CC1 (configuration not stated)
GI50 (M21 [1]): 32 µM
Activity (MCF7 [2]): 65%
Activity (M21 [3]): inactive
Activity (M21 [4]): Active
Activity (MCF7 [6]): 15%
Activity (MCF7 [7]): 20%

SMILES: O=C(NCCCl)Nc1ccc(Oc2ccccc2)cc1
Activity (MCF7 [2]): 15%
Activity (M21 [3]): inactive
Activity (M21 [4]): inactive
Activity (MCF7 [6]): 65%
Activity (MCF7 [7]): 20%

SMILES: c1cc(N2CCOCC2)ccc1NC1=NCCO1
Activity (M21 [1]): inactive
Activity (M21 [3]): inactive
Activity (M21 [4]): inactive

SMILES: O=C(NCCCl)Nc1cccc(OC2CCCCC2)c1
Activity (M21 [3]): inactive

SMILES: O=C(NCCCl)Nc1ccc(C2CCCCC2)cc1
Activity (M21 [3]): inactive
Activity (M21 [4]): Active

GI50 (HT-29): 9.1 µM
GI50 (MCF7 [5]): 17 µM
SMILES: CCC1(c2ccc(NC(=O)NCCCl)cc2)CCCCC1
GI50 (M21 [1]): 19 µM
Activity (MCF7 [2]): 66%
Activity (M21 [3]): inactive
Activity (M21 [4]): Active
Activity (MCF7 [6]): 17%
Activity (MCF7 [7]): 17%

GI50 (HT-29): 18 µM
GI50 (MCF7 [5]): 26 µM
SMILES: O=C(NCCCl)Nc1ccc(C2CCCC2)cc1
GI50 (M21 [1]): 27 µM
Activity (MCF7 [2]): 63%
Activity (M21 [3]): inactive
Activity (MCF7 [6]): 13%
Activity (MCF7 [7]): 24%

SMILES: O=C(CCl)NC(=O)Nc1ccc(N2CCOCC2)cc1
GI50 (M21 [1]): 8.3 µM
Activity (M21 [3]): inactive

SMILES: O=C(NCCCl)Nc1cccc(OC2CCCCCC2)c1
Activity (M21 [3]): inactive
Activity (M21 [4]): Active

SMILES: c1ccc(NC2=NCCO2)cc1
GI50 (M21 [1]): 81 µM
Activity (M21 [3]): inactive
Activity (M21 [4]): inactive

SMILES: CC(C)(C)c1ccc(NC2=NCCO2)cc1
Activity (M21 [3]): inactive
Activity (M21 [4]): inactive

SMILES: c1cc(C2CCCCC2)ccc1NC1=NCCO1
GI50 (M21 [1]): 18 µM
Activity (M21 [3]): inactive
Activity (M21 [4]): Active

SMILES: O=C(NCCCl)Nc1cccc(OC2CCCC2)c1
Activity (M21 [3]): inactive

SMILES: O=C(CCl)NC(=O)Nc1ccc(C2CCCCC2)cc1
Activity (M21 [3]): inactive
Activity (M21 [4]): Active

SMILES: O=C(NCCCl)Nc1ccc(OC2CCCCC2)cc1
Activity (M21 [3]): inactive
Activity (M21 [4]): Active

SMILES: CC(C)(C)c1ccc(NC(=O)NC(=O)CCl)cc1
Activity (M21 [3]): inactive
Activity (M21 [4]): Active

SMILES: O=C(NCCCl)Nc1ccc(OC2CCCC2)cc1
Activity (M21 [3]): inactive
Activity (M21 [4]): Active

SMILES: c1cc(NC2=NCCO2)cc(C2CCCCC2)c1
GI50 (M21 [1]): 45 µM
Activity (M21 [3]): inactive
Activity (M21 [4]): Active

GI50 (HT-29): 13 µM
SMILES: O=C(NCCCl)Nc1ccc(OC2CCCCCC2)cc1
Activity (M21 [3]): inactive
Activity (M21 [4]): Active
